The first assay relates to MDA-MB-231. In words: Antiproliferative activity against human MDA-MB-231 cells incubated for 24 hrs by MTT assay. It is filed as functional, cell-based. As to conditions: MDA-MB-231, 24 h. In a few lines: (§1)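 MDA-MB-231 cells grown in DMEM with 10% FBS under 5% CO2 were seeded at 5×10^4 cells/ml. After 24 h, a concentration series was added for 24, 48 or 72 h and viability was read by MTT. IC50 is mean ± SD of triplicates.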
In the case of `COc1cccc(Nc2cc(N3CCN(C(=O)Nc4ccccc4Cl)CC3)ncn2)c1`, the midpoint of inhibition, the IC50, lay at 2.8 µM.
The same measure, in the same setting: the result for `COc1cccc(Nc2cc(N3CCN(C(=O)c4ccc(Cl)cc4Cl)CC3)ncn2)c1` reads 7.23 µM.
On the same count and under the same terms, the result for `O=C1CC[C@@H](C(=O)N2CCN(c3nccc(Oc4cc(Cl)cc(Cl)c4)n3)CC2)N1` reads above 50 µM; that for `O=C([C@H]1Cc2ccccc2N1)N1CCN(c2nccc(Oc3cc(Cl)cc(Cl)c3)n2)CC1`, above 50 µM; that for `O=C(Nc1ccccc1Cl)N1CCN(c2nccc(NCc3ccccc3)n2)CC1`, 1.59 µM.
`COc1cccc(Nc2ccnc(N3CCN(C(=O)Nc4ccc(C(F)(F)F)cc4)CC3)n2)c1`: the IC50 stood at 1.24 µM.
On the same count and under the same terms, the result for `O=C(c1cccc(C(F)(F)F)c1)N1CCN(c2nccc(Oc3cc(Cl)cc(Cl)c3)n2)CC1` reads 17.9 µM; that for `Cc1cnc(C(=O)N2CCN(c3nccc(Oc4cc(Cl)cc(Cl)c4)n3)CC2)cn1`, 34.8 µM; that for `O=S(=O)(c1ccc(F)cc1)N1CCN(c2nccc(Oc3cc(Cl)cc(Cl)c3)n2)CC1`, above 50 µM.
The same measure, in the same setting: the result for `O=C(c1ccccc1F)N1CCN(c2nccc(Oc3cc(Cl)cc(Cl)c3)n2)CC1` reads above 50 µM.
Regarding `CC(C)(C(=O)N1CCN(c2nccc(Oc3cc(Cl)cc(Cl)c3)n2)CC1)c1cc(C(F)(F)F)cc(C(F)(F)F)c1`, the IC50 was above 50 µM.
In the case of `O=C(CN1CCOCC1)N1CCN(c2nccc(Oc3cc(Cl)cc(Cl)c3)n2)CC1`, 37.6 µM corresponded to half-maximal inhibition (IC50).
The same measure, in the same setting: in the case of `O=S(=O)(c1cccnc1)N1CCN(c2nccc(Oc3cc(Cl)cc(Cl)c3)n2)CC1` it was 24.8 µM; in that of `O=C(Nc1cc(C(F)(F)F)cc(C(F)(F)F)c1)N1CCN(c2nccc(Oc3cc(Cl)cc(Cl)c3)n2)CC1`, 6.74 µM; in that of `CN1CCN(CC(=O)N2CCN(c3nccc(Oc4cc(Cl)cc(Cl)c4)n3)CC2)CC1`, 24.7 µM.
The same measure, in the same setting: the result for `O=C(c1cccc(Cl)c1)N1CCN(c2nccc(Oc3cc(Cl)cc(Cl)c3)n2)CC1` reads 37.8 µM; that for `C#Cc1cccc(Nc2ncnc3cc(OCCOC)c(OCCOC)cc23)c1` [ERLOTINIB], 55.5 µM; that for `O=C(Nc1ccccc1Cl)N1CCN(c2nccc(Oc3cc(Cl)cc(Cl)c3)n2)CC1`, 11 µM.
On the same count and under the same terms, the result for `O=C(c1ccc2c(c1)OCO2)N1CCN(c2nccc(Oc3cc(Cl)cc(Cl)c3)n2)CC1` reads above 50 µM; that for `O=C(c1cc(Cl)ccn1)N1CCN(c2nccc(Oc3cc(Cl)cc(Cl)c3)n2)CC1`, 16.7 µM.
The molecule `N#Cc1ccc(S(=O)(=O)N2CCN(c3nccc(Oc4cc(Cl)cc(Cl)c4)n3)CC2)cc1` had an IC50 of 24.8 µM.
With `O=C(c1cccc(O)c1)N1CCN(c2nccc(Oc3cc(Cl)cc(Cl)c3)n2)CC1`, half-maximal inhibition (IC50) was put at 18.4 µM. This IC50 and that of the molecule before are within 1.5-fold of each other.
Still for that read-out and setting: the result for `COc1ccccc1S(=O)(=O)N1CCN(c2nccc(Oc3cc(Cl)cc(Cl)c3)n2)CC1` reads 16.8 µM.
Same read-out and setting: in the case of `O=C(Nc1ccc(C(F)(F)F)cc1)N1CCN(c2nccc(NCc3ccccc3)n2)CC1` it was 2.45 µM; in that of `Cc1cccc(C(=O)N2CCN(c3nccc(Oc4cc(Cl)cc(Cl)c4)n3)CC2)c1`, above 50 µM.
Same read-out and setting: in the case of `O=C(c1ccc(Cl)cc1Cl)N1CCN(c2nccc(Oc3cc(Cl)cc(Cl)c3)n2)CC1` it was 11.8 µM; in that of `O=C(Nc1ccc(C(F)(F)F)cc1)N1CCN(c2nccc(Oc3cc(Cl)cc(Cl)c3)n2)CC1`, 1.54 µM.
Consider `O=C(c1ccc(C(F)(F)F)cc1)N1CCN(c2nccc(Oc3cc(Cl)cc(Cl)c3)n2)CC1`, for which the IC50 is 12.5 µM.
`O=C(c1ccc(Cl)cc1Cl)N1CCN(c2nccc(NCc3ccccc3)n2)CC1` had a 50% inhibitory concentration (IC50) of 9.79 µM. This IC50 and that of the molecule before are within 1.5-fold of each other.
Consider `COc1cccc(Nc2ccnc(N3CCN(C(=O)Nc4ccccc4Cl)CC3)n2)c1`, for which the midpoint of inhibition, the IC50, lay at 5.26 µM.
The same measure, in the same setting: the result for `O=C(c1ccc2ncccc2c1)N1CCN(c2nccc(Oc3cc(Cl)cc(Cl)c3)n2)CC1` reads above 50 µM; that for `CC(=O)Nc1ccc(C(=O)N2CCN(c3nccc(Oc4cc(Cl)cc(Cl)c4)n3)CC2)cc1`, above 50 µM; that for `CC(C)(C)c1ccc(S(=O)(=O)N2CCN(c3nccc(Oc4cc(Cl)cc(Cl)c4)n3)CC2)cc1`, above 50 µM.
On the same count and under the same terms, in the case of `COc1cccc(Nc2ccnc(N3CCN(C(=O)c4ccc(Cl)cc4Cl)CC3)n2)c1` it was 11.3 µM; in that of `O=C(Nc1cccc(Cl)c1)N1CCN(c2nccc(Oc3cc(Cl)cc(Cl)c3)n2)CC1`, 7.9 µM; in that of `O=C(Nc1ccc2ccccc2c1)N1CCN(c2nccc(Oc3cc(Cl)cc(Cl)c3)n2)CC1`, 46.8 µM.
Still for that read-out and setting: in the case of `COc1ccc(S(=O)(=O)N2CCN(c3nccc(Oc4cc(Cl)cc(Cl)c4)n3)CC2)cc1` it was 46.8 µM; in that of `O=S(=O)(c1ccccc1)N1CCN(c2nccc(Oc3cc(Cl)cc(Cl)c3)n2)CC1`, above 50 µM.
`O=C(c1ccc[nH]1)N1CCN(c2nccc(Oc3cc(Cl)cc(Cl)c3)n2)CC1` registered a concentration for half-maximal inhibition (IC50) of 35.2 µM.
Still for that read-out and setting: the result for `COc1ccc(NC(=O)N2CCN(c3nccc(Oc4cc(Cl)cc(Cl)c4)n3)CC2)cc1` reads 16.4 µM; that for `Cc1ccc(NC(=O)N2CCN(c3nccc(Oc4cc(Cl)cc(Cl)c4)n3)CC2)cc1`, 11.6 µM.

Another assay relates to MDA-MB-231. In words: Antiproliferative activity against human MDA-MB-231 cells incubated for 48 hrs by MTT assay. Conditions: MDA-MB-231, 48 h. Format: functional, cell-based. In a few lines:
as §1
On to `C#Cc1cccc(Nc2ncnc3cc(OCCOC)c(OCCOC)cc23)c1` [ERLOTINIB], for which the IC50 is 33.5 µM.

The next assay deals with MDA-MB-231. The assay is described as follows: Antiproliferative activity against human MDA-MB-231 cells incubated for 72 hrs by MTT assay. Format: functional, cell-based. As to conditions: MDA-MB-231, 72 h. Put shortly:
as §1
In turn, `C#Cc1cccc(Nc2ncnc3cc(OCCOC)c(OCCOC)cc23)c1` [ERLOTINIB] came in with an IC50 of 30.1 µM.

Source of the values: ChEMBL document CHEMBL4130442, “Design, synthesis and structure-activity relationship studies of a focused library of pyrimidine moiety with anti-proliferative and anti-metastasis activities in triple negative breast cancer” (Eur J Med Chem, 2017).
